Assay results taken from ChEMBL document CHEMBL5303300, “EUbOPEN Chemogenomics Library - Multiplex” (2023).
Values joined by “and” are separate entries in the source; they are usually repeats but may differ in a detail not shown here. Identical values can stand only once.

Test system: U2OS
Assay: Multiplex assay against U2OS
Format: toxicity, cell-based
Details: human, number of replicates 2
Procedure, shortened: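 Per cents of healthy-nucleus cells form the tubulin, mitochondrial-mass and membrane-permeability phenotype values. Live cells were stained at seeding with Hoechst33342, BioTracker Green Microtubule Cytoskeleton Dye, MitoTracker Red and Annexin V Alexa Fluor 680. After compound addition they were imaged on a CQ1 microscope at 37°C and 5% CO2, and CellPathfinder machine-learning gating split them into Hoechst high-intensity objects or normal cells, normal cells into healthy, pyknosed or fragmented nuclei, and pyknosed cells into mitotic or apoptotic.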

[1] = 12 h, 1 µM, compound concentration 1 uM
[2] = 12 h, 10 µM, compound concentration 10 uM
[3] = 24 h, 1 µM, compound concentration 1 uM
[4] = 24 h, 10 µM, compound concentration 10 uM
[5] = 48 h, 1 µM, compound concentration 1 uM
[6] = 48 h, 10 µM, compound concentration 10 uM

## CCNc1ccc(-c2nn(-c3ccccc3C)c3c2C(C)Cc2nc(NC(=O)OC)sc2-3)cn1.O=C(O)C(F)(F)F (stereo not drawn)
[1]
  Population Apoptotic (%): 72% and 80%
  Population Fragmented Nuclei (%): 14% and 11%
  Population Healthy Nuclei (%): 71% and 73%
  Population Hoechst High Intensity Objects (%): 0% and 1%
  Population Membrane Permeable-Phenotype (%): 5% and 2%
  Population Mitochondria Different-Phenotype (%): 5% and 4%
  Population Mitotic Cells (%): 27% and 20%
  Population Normal (%): 100% and 98%
  Population Pyknosed Nuclei (%): 14%
  Population Tubulin-Different-Phenotype (%): 55% and 24%
  Total Cell Count: 200 and 68
[2]
  Population Apoptotic (%): 83% and 88%
  Population Fragmented Nuclei (%): 32% and 18%
  Population Healthy Nuclei (%): 25% and 55%
  Population Hoechst High Intensity Objects (%): 0%
  Population Membrane Permeable-Phenotype (%): 28% and 25%
  Population Mitotic Cells (%): 16% and 11%
  Population Normal (%): 100% and 99%
  Population Pyknosed Nuclei (%): 42% and 25%
  Population Tubulin-Different-Phenotype (%): 57% and 88%
[3]
  Population Apoptotic (%): 84% and 75%
  Population Fragmented Nuclei (%): 14% and 6%
  Population Healthy Nuclei (%): 63% and 74%
  Population Hoechst High Intensity Objects (%): 0%
  Population Membrane Permeable-Phenotype (%): 2% and 8%
  Population Mitochondria Different-Phenotype (%): 9% and 2%
  Population Mitotic Cells (%): 15% and 25%
  Population Normal (%): 100%
  Population Pyknosed Nuclei (%): 21% and 19%
  Population Tubulin-Different-Phenotype (%): 58% and 34%
  Total Cell Count: 176 and 63
[4]
  Population Apoptotic (%): 72% and 89%
  Population Healthy Nuclei (%): 18% and 39%
  Population Hoechst High Intensity Objects (%): 0%
  Population Membrane Permeable-Phenotype (%): 14% and 32%
  Population Mitochondria Different-Phenotype (%): 28% and 63%
  Population Mitotic Cells (%): 27% and 10%
  Population Normal (%): 100% and 99%
  Population Pyknosed Nuclei (%): 29% and 45%
  Population Tubulin-Different-Phenotype (%): 42% and 83%
[5]
  Population Apoptotic (%): 72% and 80%
  Population Fragmented Nuclei (%): 9% and 7%
  Population Healthy Nuclei (%): 52% and 57%
  Population Hoechst High Intensity Objects (%): 0% and 1%
  Population Membrane Permeable-Phenotype (%): 6% and 7%
  Population Mitochondria Different-Phenotype (%): 9% and 2%
  Population Mitotic Cells (%): 27% and 20%
  Population Normal (%): 99% and 98%
  Population Pyknosed Nuclei (%): 37% and 35%
  Population Tubulin-Different-Phenotype (%): 69% and 25%
  Total Cell Count: 157 and 71
[6]
  Population Apoptotic (%): 90% and 93%
  Population Healthy Nuclei (%): 10% and 28%
  Population Hoechst High Intensity Objects (%): 0%
  Population Membrane Permeable-Phenotype (%): 66% and 43%
  Population Mitotic Cells (%): 10% and 6%
  Population Normal (%): 100% and 99%
  Population Pyknosed Nuclei (%): 33% and 61%
  Population Tubulin-Different-Phenotype (%): 100% and 84%

## Cc1cc(C2CCCNC2)ccc1Nc1ncc(Br)c(NCc2cccc3c2C(C)(C)C(=O)N3)n1 (stereo not drawn)
[1]
  Population Apoptotic (%): 50% and 63%
  Population Healthy Nuclei (%): 57% and 78%
  Population Hoechst High Intensity Objects (%): 0%
  Population Membrane Permeable-Phenotype (%): 31% and 29%
  Population Mitochondria Different-Phenotype (%): 9% and 19%
  Population Mitotic Cells (%): 50% and 36%
  Population Normal (%): 100%
  Population Pyknosed Nuclei (%): 10% and 11%
  Population Tubulin-Different-Phenotype (%): 65% and 44%
  Total Cell Count: 56 and 99
[2]
  Population Apoptotic (%): 82% and 73%
  Population Fragmented Nuclei (%): 28% and 14%
  Population Healthy Nuclei (%): 42% and 69%
  Population Hoechst High Intensity Objects (%): 0%
  Population Membrane Permeable-Phenotype (%): 24% and 20%
  Population Mitochondria Different-Phenotype (%): 56% and 54%
  Population Mitotic Cells (%): 17% and 26%
  Population Normal (%): 100%
  Population Pyknosed Nuclei (%): 28% and 16%
  Population Tubulin-Different-Phenotype (%): 88% and 83%
[3]
  Population Apoptotic (%): 70% and 51%
  Population Healthy Nuclei (%): 54% and 72%
  Population Hoechst High Intensity Objects (%): 1% and 0%
  Population Membrane Permeable-Phenotype (%): 17% and 15%
  Population Mitochondria Different-Phenotype (%): 34% and 21%
  Population Mitotic Cells (%): 30% and 48%
  Population Normal (%): 98% and 100%
  Population Pyknosed Nuclei (%): 18% and 21%
  Population Tubulin-Different-Phenotype (%): 75% and 58%
  Total Cell Count: 54 and 125
[4]
  Population Apoptotic (%): 88% and 66%
  Population Fragmented Nuclei (%): 27% and 10%
  Population Hoechst High Intensity Objects (%): 0%
  Population Membrane Permeable-Phenotype (%): 66% and 31%
  Population Mitochondria Different-Phenotype (%): 66% and 61%
  Population Mitotic Cells (%): 12% and 33%
  Population Normal (%): 100% and 99%
  Population Pyknosed Nuclei (%): 53% and 25%
  Population Tubulin-Different-Phenotype (%): 88% and 82%
[5]
  Population Apoptotic (%): 87% and 70%
  Population Fragmented Nuclei (%): 8% and 20%
  Population Healthy Nuclei (%): 74% and 64%
  Population Hoechst High Intensity Objects (%): 0% and 1%
  Population Membrane Permeable-Phenotype (%): 13% and 14%
  Population Mitochondria Different-Phenotype (%): 16% and 21%
  Population Mitotic Cells (%): 12% and 30%
  Population Normal (%): 100% and 98%
  Population Pyknosed Nuclei (%): 17% and 15%
  Population Tubulin-Different-Phenotype (%): 63% and 46%
  Total Cell Count: 175 and 65
[6]
  Population Apoptotic (%): 91% and 87%
  Population Fragmented Nuclei (%): 19% and 8%
  Population Hoechst High Intensity Objects (%): 0% and 2%
  Population Membrane Permeable-Phenotype (%): 100% and 43%
  Population Mitochondria Different-Phenotype (%): 50% and 83%
  Population Mitotic Cells (%): 8% and 12%
  Population Normal (%): 100% and 97%
  Population Pyknosed Nuclei (%): 76% and 43%
  Population Tubulin-Different-Phenotype (%): 100% and 82%
